Measurements as given in article PMC6923798 (Bioorganic chemistry, 2018).

Assays:
OVCAR-4 = test: NCI in vitro five dose anticancer assay; type: cell-based, human
SK-MEL-2 = test: NCI in vitro five dose anticancer assay; type: cell-based, human
MCF7 = test: NCI in vitro five dose anticancer assay; type: cell-based, human
SR cell line = test: NCI in vitro one dose anticancer assay; type: cell-based; conditions: Homo sapiens, 48 h, read-out: % growth inhibition
Method in brief: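 NCI protocol. Test compound added once at 10−5 M to ~60 human tumour lines from nine subpanels. Incubated 48 h at 37 °C, 5% CO2, 95% air, 100% relative humidity. Endpoint by sulforhodamine B protein staining with spectrophotometric absorbance. Growth of treated cells reported as percent of untreated cells.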

SR = test: NCI in vitro five dose anticancer assay; type: cell-based, human; conditions: 48 h
HOP-62 = test: NCI in vitro five dose anticancer assay; type: cell-based, human
DU-145 = test: NCI in vitro five dose anticancer assay; type: cell-based, human

COc1ccc(C=CC(=O)c2ccc(NC(=O)CSc3nnc(-c4cc(OC)c(OC)c(OC)c4)o3)cc2)cc1 [Compound 8v, N-(4-(3-(4-Methoxyphenyl)acryloyl)phenyl)-2-((5-(3,4,5-trimethoxy-phenyl)-1,3,4-oxadiazol-2-yl)thio)acetamide]
GI50 (OVCAR-4; Homo sapiens, OVCAR-4, 48 h): 2000 nM
TGI (OVCAR-4; OVCAR-4, Ovarian Cancer, five dose, 48 h, SRB): 4620 nM
GI50 (SK-MEL-2; Homo sapiens, SK-MEL-2, 48 h): 1790 nM
TGI (SK-MEL-2; SK-MEL-2, Melanoma, five dose, 48 h, SRB): 4820 nM
GI50 (MCF7; Homo sapiens, MCF7, 48 h): 1270 nM
TGI (MCF7; MCF7, Breast cancer, five dose, 48 h, SRB): 3680 nM
inhibition at 10 µM (SR cell line): 32.9 to 160%
GI50 (SR; Homo sapiens): 1860 nM
TGI (SR; Leukemia, five dose, SRB): 4010 nM
TGI (HOP-62; HOP-62, Non-Small Cell Lung Cancer, five dose, 48 h, SRB): 4530 nM
GI50 (HOP-62; Homo sapiens, HOP-62, 48 h): 2130 nM
TGI (DU-145; DU-145, Prostate Cancer, five dose, 48 h, SRB): 3210 nM
GI50 (DU-145; Homo sapiens, DU-145, 48 h): 1750 nM
